Laboratory results from ChEMBL document CHEMBL4689842, “EUbOPEN Chemogenomics Library wave 1” (2021).

Tested on: HEK-293T
Assay: Multiplex assay against HEK293T;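 as to Population Tubulin-Different-Phenotype (%): share of the cells with healthy nuclei that show this phenotype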
Format: toxicity, cell-based
Settings: human
Outline: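 Imaging took place on a CQ1 microscope at 37°C and 5% CO2 once compound had been added to live cells stained at seeding with Hoechst33342, BioTracker Green Microtubule Cytoskeleton Dye, MitoTracker Red and Annexin V Alexa Fluor 680. CellPathfinder machine-learning gating classed cells as Hoechst high-intensity objects or normal cells, classed normal cells as having healthy, pyknosed or fragmented nuclei, and classed pyknosed cells as mitotic or apoptotic. Tubulin, mitochondrial-mass and membrane-permeability phenotypes are per cents of the healthy-nucleus cells.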

[1] = 12 h, 1 µM, compound concentration 1 uM, replicate 1
[2] = 12 h, 1 µM, compound concentration 1 uM, replicate 2
[3] = 12 h, 10 µM, compound concentration 10 uM, replicate 1
[4] = 12 h, 10 µM, compound concentration 10 uM, replicate 2
[5] = 24 h, 1 µM, compound concentration 1 uM, replicate 1
[6] = 24 h, 1 µM, compound concentration 1 uM, replicate 2
[7] = 24 h, 10 µM, compound concentration 10 uM, replicate 1
[8] = 24 h, 10 µM, compound concentration 10 uM, replicate 2
[9] = 48 h, 1 µM, compound concentration 1 uM, replicate 1
[10] = 48 h, 1 µM, compound concentration 1 uM, replicate 2
[11] = 48 h, 10 µM, compound concentration 10 uM, replicate 1
[12] = 48 h, 10 µM, compound concentration 10 uM, replicate 2

Structure (SMILES): CN1CCCC(n2nc(Cc3ccc(Cl)cc3)c3ccccc3c2=O)CC1.Cl (stereo not given) [AZELASTINE HYDROCHLORIDE]
- Population Apoptotic (%) [1]: 50%
- Population Fragmented Nuclei (%) [1]: 8%
- Population Healthy Nuclei (%) [1]: 42%
- Population Hoechst High Intensity Objects (%) [1]: 9%
- Population Membrane Permeable-Phenotype (%) [1]: 3%
- Population Mitochondria Different-Phenotype (%) [1]: 94%
- Population Mitotic Cells (%) [1]: 49%
- Population Normal (%) [1]: 90%
- Population Pyknosed Nuclei (%) [1]: 50%
- Population Tubulin-Different-Phenotype (%) [1]: 84%
- Total Cell Count [1]: 333
- Population Apoptotic (%) [2]: 40%
- Population Fragmented Nuclei (%) [2]: 6%
- Population Healthy Nuclei (%) [2]: 24%
- Population Hoechst High Intensity Objects (%) [2]: 5%
- Population Membrane Permeable-Phenotype (%) [2]: 4%
- Population Mitochondria Different-Phenotype (%) [2]: 61%
- Population Mitotic Cells (%) [2]: 59%
- Population Normal (%) [2]: 94%
- Population Pyknosed Nuclei (%) [2]: 69%
- Population Tubulin-Different-Phenotype (%) [2]: 68%
- Total Cell Count [2]: 190
- Population Apoptotic (%) [3]: 82%
- Population Fragmented Nuclei (%) [3]: 11%
- Population Healthy Nuclei (%) [3]: 16%
- Population Hoechst High Intensity Objects (%) [3]: 19%
- Population Membrane Permeable-Phenotype (%) [3]: 2%
- Population Mitochondria Different-Phenotype (%) [3]: 100%
- Population Mitotic Cells (%) [3]: 17%
- Population Normal (%) [3]: 80%
- Population Pyknosed Nuclei (%) [3]: 72%
- Population Tubulin-Different-Phenotype (%) [3]: 78%
- Total Cell Count [3]: 289
- Population Apoptotic (%) [4]: 89%
- Population Fragmented Nuclei (%) [4]: 5%
- Population Healthy Nuclei (%) [4]: 23%
- Population Hoechst High Intensity Objects (%) [4]: 4%
- Population Membrane Permeable-Phenotype (%) [4]: 3%
- Population Mitochondria Different-Phenotype (%) [4]: 98%
- Population Mitotic Cells (%) [4]: 10%
- Population Normal (%) [4]: 95%
- Population Pyknosed Nuclei (%) [4]: 70%
- Population Tubulin-Different-Phenotype (%) [4]: 56%
- Total Cell Count [4]: 231
- Population Apoptotic (%) [5]: 56%
- Population Fragmented Nuclei (%) [5]: 8%
- Population Healthy Nuclei (%) [5]: 37%
- Population Hoechst High Intensity Objects (%) [5]: 11%
- Population Membrane Permeable-Phenotype (%) [5]: 3%
- Population Mitochondria Different-Phenotype (%) [5]: 92%
- Population Mitotic Cells (%) [5]: 43%
- Population Normal (%) [5]: 88%
- Population Pyknosed Nuclei (%) [5]: 54%
- Population Tubulin-Different-Phenotype (%) [5]: 83%
- Total Cell Count [5]: 353
- Population Apoptotic (%) [6]: 50%
- Population Fragmented Nuclei (%) [6]: 7%
- Population Healthy Nuclei (%) [6]: 49%
- Population Hoechst High Intensity Objects (%) [6]: 4%
- Population Membrane Permeable-Phenotype (%) [6]: 5%
- Population Mitochondria Different-Phenotype (%) [6]: 66%
- Population Mitotic Cells (%) [6]: 50%
- Population Normal (%) [6]: 95%
- Population Pyknosed Nuclei (%) [6]: 43%
- Population Tubulin-Different-Phenotype (%) [6]: 74%
- Total Cell Count [6]: 223
- Population Apoptotic (%) [7]: 82%
- Population Fragmented Nuclei (%) [7]: 13%
- Population Healthy Nuclei (%) [7]: 13%
- Population Hoechst High Intensity Objects (%) [7]: 19%
- Population Membrane Permeable-Phenotype (%) [7]: 0%
- Population Mitotic Cells (%) [7]: 17%
- Population Normal (%) [7]: 80%
- Population Pyknosed Nuclei (%) [7]: 72%
- Population Tubulin-Different-Phenotype (%) [7]: 59%
- Total Cell Count [7]: 289
- Population Apoptotic (%) [8]: 93%
- Population Fragmented Nuclei (%) [8]: 8%
- Population Healthy Nuclei (%) [8]: 33%
- Population Hoechst High Intensity Objects (%) [8]: 7%
- Population Membrane Permeable-Phenotype (%) [8]: 4%
- Population Mitochondria Different-Phenotype (%) [8]: 100%
- Population Mitotic Cells (%) [8]: 6%
- Population Normal (%) [8]: 92%
- Population Pyknosed Nuclei (%) [8]: 58%
- Population Tubulin-Different-Phenotype (%) [8]: 38%
- Total Cell Count [8]: 230
- Population Apoptotic (%) [9]: 49%
- Population Fragmented Nuclei (%) [9]: 14%
- Population Healthy Nuclei (%) [9]: 42%
- Population Hoechst High Intensity Objects (%) [9]: 14%
- Population Membrane Permeable-Phenotype (%) [9]: 3%
- Population Mitochondria Different-Phenotype (%) [9]: 72%
- Population Mitotic Cells (%) [9]: 50%
- Population Normal (%) [9]: 85%
- Population Pyknosed Nuclei (%) [9]: 42%
- Population Tubulin-Different-Phenotype (%) [9]: 70%
- Total Cell Count [9]: 404
- Population Apoptotic (%) [10]: 47%
- Population Fragmented Nuclei (%) [10]: 7%
- Population Healthy Nuclei (%) [10]: 65%
- Population Hoechst High Intensity Objects (%) [10]: 5%
- Population Membrane Permeable-Phenotype (%) [10]: 6%
- Population Mitochondria Different-Phenotype (%) [10]: 48%
- Population Mitotic Cells (%) [10]: 52%
- Population Normal (%) [10]: 94%
- Population Pyknosed Nuclei (%) [10]: 26%
- Population Tubulin-Different-Phenotype (%) [10]: 71%
- Total Cell Count [10]: 324
- Population Apoptotic (%) [11]: 79%
- Population Fragmented Nuclei (%) [11]: 20%
- Population Healthy Nuclei (%) [11]: 6%
- Population Hoechst High Intensity Objects (%) [11]: 27%
- Population Membrane Permeable-Phenotype (%) [11]: 0%
- Population Mitochondria Different-Phenotype (%) [11]: 100%
- Population Mitotic Cells (%) [11]: 20%
- Population Normal (%) [11]: 72%
- Population Pyknosed Nuclei (%) [11]: 73%
- Population Tubulin-Different-Phenotype (%) [11]: 38%
- Total Cell Count [11]: 297
- Population Apoptotic (%) [12]: 89%
- Population Fragmented Nuclei (%) [12]: 8%
- Population Healthy Nuclei (%) [12]: 57%
- Population Hoechst High Intensity Objects (%) [12]: 18%
- Population Mitochondria Different-Phenotype (%) [12]: 99%
- Population Mitotic Cells (%) [12]: 10%
- Population Normal (%) [12]: 81%
- Population Pyknosed Nuclei (%) [12]: 34%
- Population Tubulin-Different-Phenotype (%) [12]: 15%
- Total Cell Count [12]: 231
